Laboratory results as given in ChEMBL document CHEMBL1145857, “Toward tissue-selective pancreatic B-cells KATP channel openers belonging to 3-alkylamino-7-halo-4H-1,2,4-benzothiadiazine 1,1-dioxides” (J Med Chem, 2003).

Legend:
[1] = species on record: Rattus norvegicus; test: Percent inhibition of residual insulin release from rat pancreatic islets in the presence of 16.7 mM glucose at 10 uM concentration; type: functional
Outline: (§1)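 Islets isolated by collagenase from fed Wistar rats (180–220 g); groups of 10 islets preincubated 30 min at 37 °C in bicarbonate salt medium with 2.8 mM glucose and 0.5% dialyzed albumin under O2/CO2 95:5, then incubated 90 min at 37 °C with 16.7 mM glucose plus drug. Insulin measured by radioimmunoassay against rat insulin standard; residual release as % of drug-free 16.7 mM glucose control; IC50 estimated.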

[2] = species on record: Rattus norvegicus; test: Effective dose required for relaxation of the 30 mM KCl-induced contraction of rat aortic rings; type: functional; conditions: Aorta, read-out: ED50 (the source's name)
Outline: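 Endothelium-denuded transverse aortic rings (3–4 mm) from fed Wistar rats (180–220 g); isometric tension by force transducer. After 60 min equilibration, contracted with 30 mM KCl; once stable, drug added cumulatively to maximal relaxation or 0.3 mM. Relaxation as % of KCl contraction; ED50 (50% inhibition of KCl plateau) from dose–response curves; mean ± SEM (n).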

[3] = species on record: Rattus norvegicus; test: Concentration required to inhibit insulin release in rat; type: functional
[4] = species on record: Rattus norvegicus; test: Estimated selectivity ratio of ED50 and IC50 in rat was calculated; type: functional
[5] = species on record: Rattus norvegicus; test: Percent inhibition of residual insulin release from rat pancreatic islets in the presence of 16.7 mM glucose at 1 uM concentration; type: functional; outline: as §1
[6] = species on record: Rattus norvegicus; test: Percent inhibition of residual insulin release from rat pancreatic islets in the presence of 16.7 mM glucose at 50 uM concentration; type: functional; outline: as §1
[7] = pKa value determined at 20 °C
[8] = species on record: Rattus norvegicus; test: Percent inhibition of residual insulin release from rat pancreatic islets in the presence of 16.7mM glucose at 0.1 uM concentration; type: functional
Outline: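 Islets isolated by collagenase from fed Wistar rats (180–220 g). Groups of 10 islets preincubated 30 min at 37 °C in bicarbonate salt medium with 2.8 mM glucose, 0.5% dialyzed albumin, gassed O2/CO2 95:5. Then incubated 90 min at 37 °C with 16.7 mM glucose plus drug. Insulin measured by radioimmunoassay against rat insulin; expressed as % of drug-free 16.7 mM glucose control; mean ± SEM (n).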

SMILES | RIS [1] [%] | EC50 [2] [µM] | IC50 [3] [nM] | Selectivity [4] | RIS [5] [%] | RIS [6] [%] | pKa [7] | RIS [8] [%]
O=S1(=O)NC(NC2CCCC2)=Nc2ccc(F)cc21 | 6.6 | 58 | 1800 | 32 | 68.8 | 5.4 | – | –
O=S1(=O)NC(NC2CCC2)=Nc2ccc(I)cc21 | 30.6 | 22.2 | < 10000 | >2.2 | – | – | – | –
CNC1=NS(=O)(=O)c2cc(F)ccc2N1 | 7.7 | > 300 | 2200 | >136 | 76.1 | 5.7 | – | –
C=CCNC1=Nc2ccc(F)cc2S(=O)(=O)N1 | 12.8 | > 300 | 2700 | >111 | 84.1 | 4.1 | – | –
CC(C)C(C)NC1=NS(=O)(=O)c2cc(Br)ccc2N1 (stereo unspecified) | 98.4 | 2.6 | > 10000 | < 0.26 | 97.2 | 21.4 | – | –
CCC(C)NC1=NS(=O)(=O)c2cc(Cl)ccc2N1 (stereo unspecified) | 19.9 | 15.5 | 3100 | 5 | 85.4 | 5.5 | – | –
CNC1=NS(=O)(=O)c2cc(Cl)ccc2N1 | 4.4 | 142 | 1100 | 129 | 55.1 | 2.4 | – | –
CCC(C)NC1=NS(=O)(=O)c2cc(I)ccc2N1 (stereo unspecified) | 64.8 | 1.3 | > 10000 | <0.13 | 84.2 | 22.5 | – | –
CC(C)NC1=NS(=O)(=O)c2cc(F)ccc2N1 | 3.7 | – | 800 | 54 | – | 3.3 | 9.63 | –
O=S1(=O)N=C(NC2CCC2)Nc2ccc(Cl)cc21 | 6.4 | 34.9 | 1300 | 27 | 60.2 | 8.1 | – | –
C=CCNC1=Nc2ccc(Br)cc2S(=O)(=O)N1 | 23.7 | 3 | 2800 | 1.1 | 77.2 | 4.8 | – | –
O=S1(=O)NC(NC2CCC2)=Nc2ccc(Br)cc21 | 9.6 | 21.7 | 1100 | 20 | 54.8 | 6.1 | – | –
CCC(C)(C)NC1=NS(=O)(=O)c2cc(Cl)ccc2N1 | 83.2 | 0.29 | > 10000 | <0.029 | – | – | – | –
CC(C)(C)NC1=NS(=O)(=O)c2cc(Cl)ccc2N1 | 64.4 | 1.4 | > 10000 | <0.14 | – | – | – | –
CC(C)NC1=NS(=O)(=O)c2cc(Br)ccc2N1 | 8.1 | – | 500 | 9.6 | – | 6.7 | 9.41 | 91
CC(C)C(C)NC1=NS(=O)(=O)c2cc(F)ccc2N1 (stereo unspecified) | 10.6 | 26.4 | 2800 | 9 | 87.7 | 7.9 | – | –
C=CCNC1=Nc2ccc(Cl)cc2S(=O)(=O)N1 | 17.3 | 28.9 | 3100 | 9 | 87.9 | 7.8 | – | –
CCC(CC)NC1=NS(=O)(=O)c2cc(I)ccc2N1 | 67 | 79.1 | > 10000 | <7.9 | – | 17 | – | –
CC1=Nc2ccc(Cl)cc2S(=O)(=O)N1 [DIAZOXIDE] | – | 22.4 | – | – | – | 26.7 | – | –
CC(N/C(=N\C#N)Nc1ccncc1)C(C)(C)C (stereo unspecified) [PINACIDIL ANHYDROUS] | – | 0.35 | > 100000 | – | 97.7 | 88.8 | – | –
